Reference: publication PMC11106139 (Clinical Pharmacokinetics, 2024)

Columns and labels:
[1] = Population pharmacokinetic; assay type: in vivo, human; details: SOLNC 0.8 and 2 mg/mL (phase III studies and commercial formulations)
Summary of the method: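 Pooled plasma data from 159 children with achondroplasia on daily subcutaneous vosoritide (2.5–30 µg/kg) across three phase II and two phase III trials. Samples were assayed by validated ELISA or electrochemiluminescence, and mostly pre-dose points were excluded. The fit was a one-compartment model with change-point first-order absorption (Ka1/Ka2) and first-order elimination, using log-transform-both-sides and SAEM/importance sampling. Covariates were added stepwise (p<0.01) with backward elimination, against a reference weight of 20 kg.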

[2] = test system: children with achondroplasia; details: 15 µg/kg per day, 1-year period, analysis of covariance; cited from earlier work

Structure (SMILES): CC[C@H](C)[C@@H]1NC(=O)[C@H](CCCNC(=N)N)NC(=O)[C@H](CC(=O)O)NC(=O)[C@H](CC(C)C)NC(=O)[C@H](CCCCN)NC(=O)[C@H](CC(C)C)NC(=O)CNC(=O)[C@H](Cc2ccccc2)NC(=O)[C@@H](NC(=O)CNC(=O)[C@H](CCCCN)NC(=O)[C@H](CO)NC(=O)[C@H](CC(C)C)NC(=O)CNC(=O)[C@H](CCCCN)NC(=O)[C@H](CCCCN)NC(=O)[C@H](CC(N)=O)NC(=O)[C@H](C)NC(=O)CNC(=O)[C@H](CCCCN)NC(=O)[C@H](Cc2ccc(O)cc2)NC(=O)[C@H](CCCCN)NC(=O)[C@H](CCCNC(=N)N)NC(=O)[C@H](C)NC(=O)[C@H](CC(N)=O)NC(=O)[C@@H]2CCCN2C(=O)[C@H](Cc2c[nH]cn2)NC(=O)[C@H](CCC(=O)O)NC(=O)[C@H](CCC(N)=O)NC(=O)CNC(=O)[C@@H]2CCCN2)CSSC[C@@H](C(=O)O)NC(=O)CNC(=O)[C@H](CC(C)C)NC(=O)CNC(=O)[C@H](CO)NC(=O)[C@H](CCSC)NC(=O)[C@H](CO)NC(=O)CNC1=O [vosoritide]
- effect of dosing solution concentration on relative bioavailability (F) [1]: did not have any effect on F
- increase in annualized growth velocity (least squares mean change from baseline) compared with placebo [2]: 1.57 cm/year
